Assay results published in ChEMBL document CHEMBL1152541, “Staurosporine tethered peptide ligands that target cAMP-dependent protein kinase (PKA): optimization and selectivity profiling” (Bioorg Med Chem, 2009).
*1 amine or outer side, *2 acyl side, *3 side chain or, on linkers, in order; H or OH if unused. Where a SMILES comes first, the peptide text is derived from it. Bridges are numbered along the chain shown (N, C = ends). [ ]: non-standard residue; d: D form. The star is where a group is joined. Staurosporine = CO[C@@H]1[C@H](N(C)*)C[C@H]2O[C@]1(C)n1c3ccccc3c3c4c(c5c6ccccc6n2c5c31)C(=O)NC4; Suc = O=C(CCC(=O)[*:2])[*:1]; Dap = NC[C@H](N)C(=O)O; βAla = NCCC(=O)O

Experiments:
[1] = target: Aurora kinase B (Homo sapiens) (UniProt Q96GD4); assay: Binding affinity to human aurora kinase B at 500 nM by cell-based competition binding assay relative to control in presence of DTT
Sequence of Aurora kinase B (Homo sapiens) (Q96GD4 whole entry, canonical isoform): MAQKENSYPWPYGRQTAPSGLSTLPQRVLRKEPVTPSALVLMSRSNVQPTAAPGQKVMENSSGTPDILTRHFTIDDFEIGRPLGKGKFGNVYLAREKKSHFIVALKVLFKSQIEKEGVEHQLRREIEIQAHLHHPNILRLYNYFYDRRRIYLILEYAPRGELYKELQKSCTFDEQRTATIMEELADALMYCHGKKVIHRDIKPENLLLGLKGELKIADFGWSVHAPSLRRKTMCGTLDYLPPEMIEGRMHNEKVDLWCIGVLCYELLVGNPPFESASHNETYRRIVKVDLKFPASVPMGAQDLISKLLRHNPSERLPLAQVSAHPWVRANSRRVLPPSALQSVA

[2] = target: Casein kinase I isoform delta (Homo sapiens) (UniProt P48730); assay: Binding affinity to human CSNK1D at 500 nM by cell-based competition binding assay relative to control in presence of DTT
Sequence of Casein kinase I isoform delta (Homo sapiens) (P48730 whole entry, looked up, canonical isoform): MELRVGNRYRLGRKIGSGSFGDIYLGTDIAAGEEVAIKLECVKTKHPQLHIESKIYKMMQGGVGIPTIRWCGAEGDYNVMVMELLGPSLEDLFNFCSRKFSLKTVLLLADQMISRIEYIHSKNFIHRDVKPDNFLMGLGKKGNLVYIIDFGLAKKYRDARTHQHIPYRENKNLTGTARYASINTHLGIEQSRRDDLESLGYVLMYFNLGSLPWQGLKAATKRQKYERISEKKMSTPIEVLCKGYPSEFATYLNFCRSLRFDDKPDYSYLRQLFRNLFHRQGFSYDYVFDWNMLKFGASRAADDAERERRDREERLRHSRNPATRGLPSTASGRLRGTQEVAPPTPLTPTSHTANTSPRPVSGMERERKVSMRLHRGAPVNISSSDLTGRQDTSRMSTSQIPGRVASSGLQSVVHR
Method in brief: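 Commercial (Ambit) competitive kinase-binding panel of 90 kinases measured the binding profile. Run under reducing conditions of 7.5 mM DTT. Binding is expressed relative to control.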

[3] = target: T1, Aurora kinase A (Homo sapiens) (UniProt O14965); assay: Binding affinity to human aurora kinase A at 500 nM by cell-based competition binding assay relative to control in presence of DTT
T1 sequence (whole entry): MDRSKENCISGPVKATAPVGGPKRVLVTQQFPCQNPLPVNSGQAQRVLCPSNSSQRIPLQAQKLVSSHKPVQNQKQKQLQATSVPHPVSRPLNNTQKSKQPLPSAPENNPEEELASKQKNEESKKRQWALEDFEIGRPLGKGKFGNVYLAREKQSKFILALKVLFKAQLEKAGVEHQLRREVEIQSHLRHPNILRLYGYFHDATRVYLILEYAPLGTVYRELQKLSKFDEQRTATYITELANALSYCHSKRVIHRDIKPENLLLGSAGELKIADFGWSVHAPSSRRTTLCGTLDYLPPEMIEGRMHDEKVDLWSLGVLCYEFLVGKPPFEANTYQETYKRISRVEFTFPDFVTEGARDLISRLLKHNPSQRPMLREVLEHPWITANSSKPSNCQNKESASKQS

[4] = target: RAC-alpha serine/threonine-protein kinase (Homo sapiens) (UniProt P31749); assay: Binding affinity to human AKT1 at 500 nM by cell-based competition binding assay relative to control in presence of DTT
Sequence of RAC-alpha serine/threonine-protein kinase (Homo sapiens) (P31749 whole entry): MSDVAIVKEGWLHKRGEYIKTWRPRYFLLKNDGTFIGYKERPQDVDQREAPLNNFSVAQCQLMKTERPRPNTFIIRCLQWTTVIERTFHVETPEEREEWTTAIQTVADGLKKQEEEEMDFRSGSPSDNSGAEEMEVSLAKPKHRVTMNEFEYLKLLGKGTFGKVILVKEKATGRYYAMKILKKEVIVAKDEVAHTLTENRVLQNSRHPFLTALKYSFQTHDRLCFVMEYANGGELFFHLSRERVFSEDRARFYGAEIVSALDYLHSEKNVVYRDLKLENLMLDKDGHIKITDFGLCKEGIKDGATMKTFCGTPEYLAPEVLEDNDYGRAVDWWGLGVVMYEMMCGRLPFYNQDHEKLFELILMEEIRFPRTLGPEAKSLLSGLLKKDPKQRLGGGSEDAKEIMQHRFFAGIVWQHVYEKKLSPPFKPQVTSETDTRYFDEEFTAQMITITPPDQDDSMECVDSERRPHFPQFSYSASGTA
Method in brief: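 Kinase binding profiling ran on a commercial (Ambit) competitive binding screen against a panel of 90 kinases. The screen used reducing conditions with 7.5 mM DTT. To withstand the DTT, the bivalent ligand was tested as its amide isostere, with the disulfide replaced. A staurosporine derivative carrying a 3 β-alanine linker was run as the reference compound.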

[5] = target: Phosphatidylinositol 4,5-bisphosphate 3-kinase catalytic subunit gamma isoform (Homo sapiens) (UniProt P48736); assay: Binding affinity to human PIK3Cgamma at 200 nM by cell-based competition binding assay relative to control in presence of DTT
Sequence of Phosphatidylinositol 4,5-bisphosphate 3-kinase catalytic subunit gamma isoform (Homo sapiens) (P48736 whole entry, looked up, canonical isoform): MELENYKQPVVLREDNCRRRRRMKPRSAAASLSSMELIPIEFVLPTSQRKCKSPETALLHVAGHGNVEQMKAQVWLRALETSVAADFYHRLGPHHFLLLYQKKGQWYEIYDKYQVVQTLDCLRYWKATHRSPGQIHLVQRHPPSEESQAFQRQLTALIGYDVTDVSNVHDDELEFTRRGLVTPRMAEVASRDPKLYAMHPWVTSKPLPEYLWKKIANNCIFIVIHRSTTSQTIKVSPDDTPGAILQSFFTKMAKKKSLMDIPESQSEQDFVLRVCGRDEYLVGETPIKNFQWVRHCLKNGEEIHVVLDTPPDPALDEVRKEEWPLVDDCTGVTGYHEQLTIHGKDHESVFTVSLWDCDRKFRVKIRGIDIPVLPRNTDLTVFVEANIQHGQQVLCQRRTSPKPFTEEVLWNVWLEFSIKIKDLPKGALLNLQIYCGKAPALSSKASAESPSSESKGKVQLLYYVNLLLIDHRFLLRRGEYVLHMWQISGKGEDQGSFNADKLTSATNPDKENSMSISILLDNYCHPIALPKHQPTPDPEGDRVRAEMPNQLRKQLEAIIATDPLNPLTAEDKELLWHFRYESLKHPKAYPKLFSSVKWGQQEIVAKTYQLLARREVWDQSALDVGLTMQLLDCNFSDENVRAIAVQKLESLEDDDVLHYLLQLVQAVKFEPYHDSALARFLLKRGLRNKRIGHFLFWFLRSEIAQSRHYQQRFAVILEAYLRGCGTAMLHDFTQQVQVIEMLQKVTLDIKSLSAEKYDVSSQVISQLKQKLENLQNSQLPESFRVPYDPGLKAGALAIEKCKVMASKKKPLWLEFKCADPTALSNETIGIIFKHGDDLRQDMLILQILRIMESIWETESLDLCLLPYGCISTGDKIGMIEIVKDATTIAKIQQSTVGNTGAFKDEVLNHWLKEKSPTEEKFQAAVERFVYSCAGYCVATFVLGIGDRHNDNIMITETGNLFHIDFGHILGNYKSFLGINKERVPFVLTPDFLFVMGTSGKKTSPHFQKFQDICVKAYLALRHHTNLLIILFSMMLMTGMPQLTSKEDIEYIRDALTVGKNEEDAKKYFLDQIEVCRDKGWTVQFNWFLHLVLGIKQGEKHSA

[6] = target: T2, Serine/threonine-protein kinase PLK4 (Homo sapiens) (UniProt O00444); assay: Binding affinity to human PLK4 at 200 nM by cell-based competition binding assay relative to control in presence of DTT
T2 sequence (whole entry): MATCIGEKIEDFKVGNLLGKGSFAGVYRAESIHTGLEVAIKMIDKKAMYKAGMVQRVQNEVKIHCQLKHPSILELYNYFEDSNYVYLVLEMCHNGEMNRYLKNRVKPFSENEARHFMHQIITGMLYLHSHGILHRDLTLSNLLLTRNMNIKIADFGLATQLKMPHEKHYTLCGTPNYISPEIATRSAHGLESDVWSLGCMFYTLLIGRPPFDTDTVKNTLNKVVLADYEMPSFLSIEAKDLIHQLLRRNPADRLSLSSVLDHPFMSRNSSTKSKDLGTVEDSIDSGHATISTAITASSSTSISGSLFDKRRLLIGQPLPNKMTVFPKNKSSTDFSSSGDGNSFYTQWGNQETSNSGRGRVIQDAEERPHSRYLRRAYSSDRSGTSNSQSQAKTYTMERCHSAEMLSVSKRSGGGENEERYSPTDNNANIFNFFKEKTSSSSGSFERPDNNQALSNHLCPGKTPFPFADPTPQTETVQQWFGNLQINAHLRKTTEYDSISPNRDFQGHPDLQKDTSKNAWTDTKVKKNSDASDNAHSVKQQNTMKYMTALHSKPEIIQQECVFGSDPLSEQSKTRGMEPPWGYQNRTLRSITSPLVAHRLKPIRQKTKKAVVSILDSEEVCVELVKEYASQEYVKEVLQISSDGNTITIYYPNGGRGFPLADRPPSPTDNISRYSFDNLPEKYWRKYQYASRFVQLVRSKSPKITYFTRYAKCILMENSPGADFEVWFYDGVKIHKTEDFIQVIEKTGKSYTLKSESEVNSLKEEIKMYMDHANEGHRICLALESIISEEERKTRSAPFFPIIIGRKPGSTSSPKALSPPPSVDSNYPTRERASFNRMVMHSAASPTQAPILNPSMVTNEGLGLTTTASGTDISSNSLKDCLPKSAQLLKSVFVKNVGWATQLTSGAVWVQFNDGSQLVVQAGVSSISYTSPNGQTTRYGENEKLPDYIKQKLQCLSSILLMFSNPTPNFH

[7] = target: Non-receptor tyrosine-protein kinase TYK2 (Homo sapiens) (UniProt P29597); assay: Binding affinity to human TYK2 kinase domain 2 at 200 nM by cell-based competition binding assay relative to control in presence of DTT
Sequence of Non-receptor tyrosine-protein kinase TYK2 (Homo sapiens) (P29597 whole entry, the tested form may be a part): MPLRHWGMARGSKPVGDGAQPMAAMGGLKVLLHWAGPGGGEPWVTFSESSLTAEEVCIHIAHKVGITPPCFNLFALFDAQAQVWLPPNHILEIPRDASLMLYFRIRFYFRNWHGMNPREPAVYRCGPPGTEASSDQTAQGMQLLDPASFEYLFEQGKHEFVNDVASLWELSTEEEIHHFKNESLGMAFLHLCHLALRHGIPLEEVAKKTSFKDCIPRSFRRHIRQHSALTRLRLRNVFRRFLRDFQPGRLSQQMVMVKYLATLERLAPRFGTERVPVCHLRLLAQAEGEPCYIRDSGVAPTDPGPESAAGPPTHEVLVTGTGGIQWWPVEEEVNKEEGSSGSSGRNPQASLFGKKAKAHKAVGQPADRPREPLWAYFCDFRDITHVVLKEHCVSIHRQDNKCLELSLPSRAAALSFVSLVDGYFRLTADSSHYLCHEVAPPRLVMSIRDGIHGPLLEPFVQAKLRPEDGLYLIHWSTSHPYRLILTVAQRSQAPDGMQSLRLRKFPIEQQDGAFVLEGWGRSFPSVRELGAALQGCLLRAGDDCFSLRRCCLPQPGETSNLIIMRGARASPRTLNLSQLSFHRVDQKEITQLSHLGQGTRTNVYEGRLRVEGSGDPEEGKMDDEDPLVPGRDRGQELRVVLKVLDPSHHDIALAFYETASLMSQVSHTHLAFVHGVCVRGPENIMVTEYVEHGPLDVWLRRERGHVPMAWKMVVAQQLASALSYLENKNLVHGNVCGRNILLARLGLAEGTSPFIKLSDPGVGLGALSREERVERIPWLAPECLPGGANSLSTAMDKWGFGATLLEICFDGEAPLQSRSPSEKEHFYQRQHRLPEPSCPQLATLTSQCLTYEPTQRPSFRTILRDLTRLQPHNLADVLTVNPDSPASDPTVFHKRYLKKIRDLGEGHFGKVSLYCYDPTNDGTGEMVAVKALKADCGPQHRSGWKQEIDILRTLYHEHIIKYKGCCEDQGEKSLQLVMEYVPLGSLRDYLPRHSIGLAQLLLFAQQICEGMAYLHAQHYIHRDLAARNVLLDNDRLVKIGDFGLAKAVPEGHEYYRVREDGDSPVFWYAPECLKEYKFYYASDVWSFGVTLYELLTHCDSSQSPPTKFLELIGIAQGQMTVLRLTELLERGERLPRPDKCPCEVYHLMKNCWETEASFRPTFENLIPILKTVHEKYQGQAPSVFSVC

[8] = target: T3, Serine/threonine-protein kinase STK11 (Homo sapiens) (UniProt Q15831); assay: Binding affinity to human LKB1 at 200 nM by cell-based competition binding assay relative to control in presence of DTT
T3 sequence (whole entry): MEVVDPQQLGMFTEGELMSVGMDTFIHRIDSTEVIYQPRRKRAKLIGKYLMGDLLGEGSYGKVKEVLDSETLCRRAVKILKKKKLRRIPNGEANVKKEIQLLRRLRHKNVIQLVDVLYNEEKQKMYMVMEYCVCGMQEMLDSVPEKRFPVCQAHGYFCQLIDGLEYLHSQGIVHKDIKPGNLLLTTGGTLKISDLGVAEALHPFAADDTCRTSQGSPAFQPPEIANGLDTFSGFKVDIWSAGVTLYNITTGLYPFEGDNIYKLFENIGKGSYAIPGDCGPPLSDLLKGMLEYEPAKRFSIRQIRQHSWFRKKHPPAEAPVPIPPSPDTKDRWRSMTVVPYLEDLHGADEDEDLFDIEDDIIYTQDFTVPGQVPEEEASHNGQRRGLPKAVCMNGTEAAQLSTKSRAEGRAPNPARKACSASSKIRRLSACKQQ
Method in brief: (§1)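 Competition binding screen (Ambit) across a panel of 90 kinases, scoring test ligand displacement of each kinase's binding relative to control. The screen ran under reducing conditions with 7.5 mM DTT.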

[9] = target: Serine/threonine-protein kinase PAK 1 (Homo sapiens) (UniProt Q13153); assay: Binding affinity to human PAK1 at 200 nM by cell-based competition binding assay relative to control in presence of DTT
[10] = target: Tyrosine-protein kinase JAK2 (Homo sapiens) (UniProt O60674); assay: Binding affinity to human JAK2 kinase domain 2 at 50 nM by cell-based competition binding assay relative to control in presence of DTT; method in brief: as §1
Sequence of Tyrosine-protein kinase JAK2 (Homo sapiens) (O60674 whole entry, the tested form may be a part): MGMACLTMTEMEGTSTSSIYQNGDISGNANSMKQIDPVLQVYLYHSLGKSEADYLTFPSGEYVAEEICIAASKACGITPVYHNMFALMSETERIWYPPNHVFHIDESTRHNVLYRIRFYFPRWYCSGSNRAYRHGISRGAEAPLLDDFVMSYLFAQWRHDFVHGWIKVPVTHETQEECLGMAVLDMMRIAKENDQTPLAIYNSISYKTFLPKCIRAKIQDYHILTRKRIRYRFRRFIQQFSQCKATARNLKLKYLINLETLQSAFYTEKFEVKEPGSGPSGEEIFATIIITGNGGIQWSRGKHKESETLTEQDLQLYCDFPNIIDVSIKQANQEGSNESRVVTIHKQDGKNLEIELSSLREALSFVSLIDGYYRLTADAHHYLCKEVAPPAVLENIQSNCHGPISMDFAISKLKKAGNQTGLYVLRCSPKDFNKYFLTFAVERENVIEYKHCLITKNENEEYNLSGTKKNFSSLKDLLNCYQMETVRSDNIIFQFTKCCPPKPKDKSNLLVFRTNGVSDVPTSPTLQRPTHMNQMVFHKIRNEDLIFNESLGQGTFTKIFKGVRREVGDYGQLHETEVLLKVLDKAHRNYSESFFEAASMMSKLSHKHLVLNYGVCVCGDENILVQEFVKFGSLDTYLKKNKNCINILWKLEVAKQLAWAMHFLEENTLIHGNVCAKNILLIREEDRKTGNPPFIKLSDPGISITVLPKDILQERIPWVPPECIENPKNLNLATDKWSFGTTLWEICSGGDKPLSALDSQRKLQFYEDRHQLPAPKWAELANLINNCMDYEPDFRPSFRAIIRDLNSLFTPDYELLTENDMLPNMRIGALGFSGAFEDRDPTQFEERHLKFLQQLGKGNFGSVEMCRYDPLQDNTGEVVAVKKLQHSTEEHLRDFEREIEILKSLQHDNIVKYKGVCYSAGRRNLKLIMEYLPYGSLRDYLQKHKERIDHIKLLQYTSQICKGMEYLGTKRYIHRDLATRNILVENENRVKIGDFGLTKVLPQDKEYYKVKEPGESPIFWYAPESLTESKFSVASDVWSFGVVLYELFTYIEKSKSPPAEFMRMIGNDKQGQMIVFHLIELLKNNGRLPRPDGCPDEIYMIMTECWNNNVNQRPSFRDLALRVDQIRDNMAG

[11] = target: T2, Serine/threonine-protein kinase PLK4 (Homo sapiens); assay: Binding affinity to human PLK4 at 50 nM by cell-based competition binding assay relative to control in presence of DTT
[12] = target: Serine/threonine-protein kinase PLK1 (Homo sapiens) (UniProt P53350); assay: Binding affinity to human PLK1 at 50 nM by cell-based competition binding assay relative to control in presence of DTT

CO[C@@H]1[C@H](N(C)C(=O)CCC(=O)NCCC(=O)NCCC(=O)NCCC(N)=O)C[C@H]2O[C@]1(C)n1c3ccccc3c3c4c(c5c6ccccc6n2c5c31)C(=O)NC4
Activity [1]: 0%
Activity [2]: 89%
Activity [3]: 4.2%
Activity [4]: 100%

CO[C@@H]1[C@H](N(C)C(=O)CCC(=O)NCCC(=O)NCCC(=O)NCCC(=O)NCCC(=O)NCCC(=O)NCCC(=O)NCCC(=O)N[C@H]2CSSC[C@@H](C(=O)NCC(N)=O)NC(=O)CNC(=O)[C@H](Cc3ccccc3)NC(=O)[C@H](C(C)C)NC(=O)[C@H](CCCNC(=N)N)NC(=O)[C@H](Cc3ccccc3)NC(=O)[C@H](C(C)C)NC2=O)C[C@H]2O[C@]1(C)n1c3ccccc3c3c4c(c5c6ccccc6n2c5c31)C(=O)NC4 ({Staurosporine-Suc-βAla-βAla-βAla-βAla-βAla-βAla-βAla}-CVFRVFGCG-NH2; disulfide 1-8)
Activity [5]: 100%
Activity [6]: 4.9%
Activity [7]: 62%
Activity [8]: 81%
Activity [9]: 14%

CO[C@@H]1[C@H](N(C)C(=O)CCC(=O)NCCC(=O)NCCC(=O)NCCC(=O)NCCC(=O)NCCC(=O)NCCC(=O)NCCC(=O)N[C@H]2CNC(=O)C[C@@H](C(N)=O)NC(=O)CNC(=O)[C@H](Cc3ccccc3)NC(=O)[C@H](C(C)C)NC(=O)[C@H](CCCNC(=N)N)NC(=O)[C@H](Cc3ccccc3)NC(=O)[C@H](C(C)C)NC2=O)C[C@H]2O[C@]1(C)n1c3ccccc3c3c4c(c5c6ccccc6n2c5c31)C(=O)NC4 ({Staurosporine-Suc-βAla-βAla-βAla-βAla-βAla-βAla-βAla}-[Dap]VFRVFGD-NH2; lactam 1-8)
Activity [10]: 42%
Activity [11]: 5.7%
Activity [12]: 100%
